ChEMBL document CHEMBL1148324 (J Med Chem, 2004)

Legend:
[1] = target: T1, Sulfonylurea receptors; K-ATP channels (Homo sapiens, UniProt O60706+Q09428+Q14654+Q15842); experiment: Evaluated for K-ATP activity in terms of change in membrane potential through guinea pig bladder assay; assay type: functional, Cavia porcellus; conditions: target entry is the homologue from another species
[2] = target: T1, Sulfonylurea receptors; K-ATP channels; experiment: Evaluated for K-ATP activity in terms of stable twitch response through field-stimulated landrace pig detrusor assay; assay type: functional, Sus scrofa; conditions: target entry is the homologue from another species
[3] = species on record: Sus scrofa; experiment: Evaluated for change in heart rate from baseline at a plasma concentration of 12 nM in pigs; assay type: functional
Method in brief: (§1)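 Conscious female Landrace/Yorkshire swine (~12 weeks, 14–20 kg), urethra obstructed with a 7.5 mm silver omega ring, telemeterized, held in a restraint cage with ear venous catheters. After a 30 min baseline, increasing doses are given i.v. (3 min infusion) at 30 min intervals. Plasma is sampled 15 min after each dose for LC/MS. MAP and HR are averaged in 5 min bins over each 30 min period, expressed as % change from baseline; n = 2–4.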

[4] = species on record: Sus scrofa; experiment: Evaluated for change in heart rate from baseline at a plasma concentration of 167 nM in pigs; assay type: functional; method in brief: as §1
[5] = species on record: Sus scrofa; experiment: Evaluated for change in heart rate from baseline at a plasma concentration of 44 nM in pigs; assay type: functional; method in brief: as §1
[6] = species on record: Sus scrofa; experiment: Evaluated for change in mean arterial pressure from baseline at a plasma concentration of 12 nM in pigs; assay type: functional; method in brief: as §1
[7] = species on record: Sus scrofa; experiment: Evaluated for change in mean arterial pressure from baseline at a plasma concentration of 167 nM in pigs; assay type: functional; method in brief: as §1
[8] = species on record: Sus scrofa; experiment: Evaluated for change in mean arterial pressure from baseline at a plasma concentration of 44 nM in pigs; assay type: functional; method in brief: as §1

Row | Compound | EC50 [1] [nM] | EC50 [2] [nM] | also measured
1 | O=C1CCCC2=C1[C@H](c1ccc(F)c(-c3cccnc3)c1)C1=C(CCS1(=O)=O)N2 | > 10000 |  | 
2 | CC1(C)CCC2=C(C1=O)[C@@H](c1ccc(F)c(Br)c1)C1=C(CCS1(=O)=O)N2 | 107 | 977 | 
3 | O=C1CCCC2=C1C(c1ccc(F)c(Br)c1)C1=C(CCCCS1(=O)=O)N2 (stereo unspecified) | 3310 |  | 
4 | CCOC(=O)C1=C(C(F)(F)F)NC2=C(C1c1ccc(F)c(Br)c1)S(=O)(=O)CC2 (stereo unspecified) | > 10000 |  | 
5 | O=C1CCC2=C1[C@H](c1ccc(F)c(Br)c1)C1=C(CCCS1(=O)=O)N2 | 14800 | 26300 | 
6 | O=S1(=O)CCCC2=C1C(c1ccc(F)c(Br)c1)C1=C(CCCS1(=O)=O)N2 | 3160 | 11700 | 
7 | O=C1CCC2=C1[C@@H](c1ccc(F)c(Br)c1)C1=C(CCCS1(=O)=O)N2 | 52.5 | 282 | 
8 | CC1(C)Oc2ccc(C#N)cc2[C@H](N2CCCC2=O)[C@H]1O (single isomer, unassigned) [(-)-CROMAKALIM] |  |  | Delta HR [3]: 13%; Delta HR [4]: 47%; Delta HR [5]: 38%; Delta MAP [6]: -6.3%; Delta MAP [7]: -33%; Delta MAP [8]: -12%
9 | CC1=C(C(=O)O)C(c2ccc(F)c(Br)c2)C2=C(CCS2(=O)=O)N1 (stereo unspecified) | 1820 | 8710 | 
10 | CC1(C)CCC(=O)C2=C1NC1=C([C@@H]2c2ccc(F)c(Br)c2)S(=O)(=O)CC1 | > 10000 |  | 
11 | O=C1CCCC2=C1[C@H](c1ccc(F)c(-c3ccccc3)c1)C1=C(CCS1(=O)=O)N2 | 12000 |  | 
12 | O=C1CCC2=C1C(c1ccc(F)c(Br)c1)C1=C(CCCCS1(=O)=O)N2 (stereo unspecified) | 2240 | 11700 | 
13 | COC(=O)C1=C(C)NC2=C(C1c1ccc(F)c(Br)c1)S(=O)(=O)CC2 (stereo unspecified) | 53.7 |  | 
14 | O=S1(=O)CCC2=C1C(c1ccc(F)c(Br)c1)C1=C(CCS1(=O)=O)N2 | 339 | 269 | 
15 | O=C1CCC2=C1[C@H](c1ccc(F)c(Br)c1)C1=C(CCS1(=O)=O)N2 | 575 | 339 | 
16 | CC(=O)C1=C(C)NC2=C(C1c1ccc(F)c(Br)c1)S(=O)(=O)CCC2 (stereo unspecified) | 214 | 794 | 
17 | O=C1CCC2=C1C(c1cncc([N+](=O)[O-])c1)C1=C(CCS1(=O)=O)N2 (stereo unspecified) | > 10000 |  | 
18 | O=C1CCC2=C1[C@@H](c1ccc(F)c(Br)c1)C1=C(CCS1(=O)=O)N2 | 33.1 | 30.9 | 
19 | N#Cc1cc(C2C3=C(CCC3=O)NC3=C2S(=O)(=O)CC3)ccn1 (stereo unspecified) | 3160 |  | 
20 | CCOC(=O)C1=C(C)NC2=C(C1c1ccc(F)c(Br)c1)S(=O)(=O)CC2 (stereo unspecified) | 501 |  | 

The next lines start with results.

Row | EC50 [1] [nM] | EC50 [2] [nM] | Compound | also measured
21 | > 10000 |  | O=C1CCCC2=C1[C@H](c1ccc(F)c(-c3cccs3)c1)C1=C(CCS1(=O)=O)N2 | 
22 | 575 | 20400 | O=C1CCCC2=C1[C@H](c1cc(Br)ccc1O)C1=C(CCS1(=O)=O)N2 | 
23 | 1320 |  | O=C1CCCC2=C1[C@H](c1ccc(Cl)c(F)c1)C1=C(CCS1(=O)=O)N2 | 
24 | 2570 |  | CSc1cc([C@H]2C3=C(CCCC3=O)NC3=C2S(=O)(=O)CC3)ccc1F | 
25 | 468 |  | N#Cc1cc([C@H]2C3=C(CCCC3=O)NC3=C2S(=O)(=O)CC3)ccc1F | 
26 | 61700 |  | O=C1CCCC2=C1[C@H](c1cc(Cl)c(Cl)cc1CO)C1=C(CCS1(=O)=O)N2 | 
27 | 28.2 | 447 | O=C1CCCC2=C1[C@H](c1ccc(F)c(I)c1)C1=C(CCS1(=O)=O)N2 | 
28 | > 10000 |  | O=C1CCCC2=C1[C@H](c1ccc(Br)cc1)C1=C(CCS1(=O)=O)N2 | 
29 | 214 | 1700 | O=C1CCCC2=C1[C@H](c1ccc(F)c(-c3ccco3)c1)C1=C(CCS1(=O)=O)N2 | 
30 | 138 | 214 | O=C1CCCC2=C1[C@H](c1ccc(F)c(Cl)c1)C1=C(CCS1(=O)=O)N2 | 
31 | 1200 | 6760 | O=C1CCCC2=C1C(c1ccc(F)c(Br)c1)C1=C(CCCS1(=O)=O)N2 (single isomer, unassigned; (+)) | 
32 | 1350 | 2450 | C=Cc1cc([C@H]2C3=C(CCCC3=O)NC3=C2S(=O)(=O)CC3)ccc1F | 
33 | 2040 |  | O=C1CCCC2=C1[C@H](c1ccc(F)c(F)c1)C1=C(CCS1(=O)=O)N2 | 
34 | 38 | 363 | O=C1CCCC2=C1C(c1ccc(F)c(Br)c1)C1=C(CCCS1(=O)=O)N2 (stereo in doubt; 17(-)) | 
